Data from ChEMBL document CHEMBL5260822, “Structure-based design and synthesis of 2,4-diaminopyrimidines as EGFR L858R/T790M selective inhibitors for NSCLC” (Eur J Med Chem, 2017).
Calls of active or inactive are those of the source. No cut-off for these calls is given here.

Columns and labels:
[1] = molecular target: T1, Epidermal growth factor receptor (Homo sapiens, UniProt P00533); experiment: Inhibition of EGFR phosphorylation in EGF-stimulated human A-431 cells harboring wild type EGFR at 100 nM and measured after 2 hrs by Western blot analysis; format: cell-based
T1 sequence (P00533 whole entry): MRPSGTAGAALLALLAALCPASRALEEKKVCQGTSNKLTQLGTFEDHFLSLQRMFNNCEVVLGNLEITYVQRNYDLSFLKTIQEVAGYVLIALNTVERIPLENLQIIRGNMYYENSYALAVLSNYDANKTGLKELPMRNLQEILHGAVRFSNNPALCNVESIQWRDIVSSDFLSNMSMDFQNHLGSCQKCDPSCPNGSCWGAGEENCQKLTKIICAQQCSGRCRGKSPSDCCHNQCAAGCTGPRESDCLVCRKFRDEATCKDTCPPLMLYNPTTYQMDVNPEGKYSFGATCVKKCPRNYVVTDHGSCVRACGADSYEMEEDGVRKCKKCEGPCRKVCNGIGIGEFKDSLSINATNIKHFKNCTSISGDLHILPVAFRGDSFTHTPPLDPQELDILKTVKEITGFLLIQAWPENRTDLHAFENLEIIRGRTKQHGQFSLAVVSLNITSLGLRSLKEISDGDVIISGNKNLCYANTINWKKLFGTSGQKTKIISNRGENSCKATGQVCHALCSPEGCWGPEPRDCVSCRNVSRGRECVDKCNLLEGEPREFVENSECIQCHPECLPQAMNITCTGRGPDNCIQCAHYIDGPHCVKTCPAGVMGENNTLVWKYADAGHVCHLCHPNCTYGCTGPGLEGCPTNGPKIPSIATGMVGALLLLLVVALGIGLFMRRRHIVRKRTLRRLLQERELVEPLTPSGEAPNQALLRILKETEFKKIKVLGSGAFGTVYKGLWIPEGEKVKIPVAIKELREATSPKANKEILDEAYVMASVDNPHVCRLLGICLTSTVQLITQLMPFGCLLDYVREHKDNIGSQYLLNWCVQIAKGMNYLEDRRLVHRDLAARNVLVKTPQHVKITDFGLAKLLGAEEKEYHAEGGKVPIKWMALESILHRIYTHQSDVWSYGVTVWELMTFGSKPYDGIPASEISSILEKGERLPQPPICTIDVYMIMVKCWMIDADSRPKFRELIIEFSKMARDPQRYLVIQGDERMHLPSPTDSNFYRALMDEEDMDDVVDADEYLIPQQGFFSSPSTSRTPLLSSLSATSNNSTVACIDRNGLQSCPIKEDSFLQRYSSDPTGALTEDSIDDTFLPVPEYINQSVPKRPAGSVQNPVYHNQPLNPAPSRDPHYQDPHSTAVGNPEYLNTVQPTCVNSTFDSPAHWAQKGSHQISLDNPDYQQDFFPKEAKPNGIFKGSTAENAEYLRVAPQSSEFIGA
Procedure, shortened: (§1)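 Cells treated with compound for 2 h, then stimulated with EGF for 15 min and lysed. Lysates cleared at 12,000 × g (10 min, 4 °C), protein measured by Bradford assay, and equal amounts run on 8% SDS-PAGE and blotted to nitrocellulose. Probed for p-EGFR (Y1068), EGFR, p-ERK (T202/Y204), ERK, with tubulin or GAPDH as loading controls.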

NCI-H1975 [2] = experiment: Inhibition of Erk signalling in EGF-stimulated human NCI-H1975 cells harboring EGFR L858R/T790M double mutant assessed as decrease in p-ERK level at 0.1 to 100 nM and measured after 2 hrs by Western blot analysis; format: cell-based; conditions: dose 0.1-100 nM; procedure, shortened: as §1
NCI-H1975 [3] = experiment: Inhibition of Akt signalling in EGF-stimulated human NCI-H1975 cells harboring EGFR L858R/T790M double mutant assessed as […] at 0.1 to 100 nM and measured after 2 hrs by Western blot analysis; format: cell-based; conditions: dose 0.1-100 nM
[4] = test system: Epidermal growth factor receptor (Homo sapiens), P00533 [L858R,T790M]; experiment: Inhibition of EGFR phosphorylation in EGF-stimulated human NCI-H1975 cells harboring EGFR L858R/T790M double mutant at 0.1 to 100 nM and measured after 2 hrs by Western blot analysis; format: cell-based; conditions: dose 0.1-100 nM; procedure, shortened: as §1
Chain of Epidermal growth factor receptor (Homo sapiens), P00533 [L858R,T790M] (P00533 whole entry T790M/L858R, looked up): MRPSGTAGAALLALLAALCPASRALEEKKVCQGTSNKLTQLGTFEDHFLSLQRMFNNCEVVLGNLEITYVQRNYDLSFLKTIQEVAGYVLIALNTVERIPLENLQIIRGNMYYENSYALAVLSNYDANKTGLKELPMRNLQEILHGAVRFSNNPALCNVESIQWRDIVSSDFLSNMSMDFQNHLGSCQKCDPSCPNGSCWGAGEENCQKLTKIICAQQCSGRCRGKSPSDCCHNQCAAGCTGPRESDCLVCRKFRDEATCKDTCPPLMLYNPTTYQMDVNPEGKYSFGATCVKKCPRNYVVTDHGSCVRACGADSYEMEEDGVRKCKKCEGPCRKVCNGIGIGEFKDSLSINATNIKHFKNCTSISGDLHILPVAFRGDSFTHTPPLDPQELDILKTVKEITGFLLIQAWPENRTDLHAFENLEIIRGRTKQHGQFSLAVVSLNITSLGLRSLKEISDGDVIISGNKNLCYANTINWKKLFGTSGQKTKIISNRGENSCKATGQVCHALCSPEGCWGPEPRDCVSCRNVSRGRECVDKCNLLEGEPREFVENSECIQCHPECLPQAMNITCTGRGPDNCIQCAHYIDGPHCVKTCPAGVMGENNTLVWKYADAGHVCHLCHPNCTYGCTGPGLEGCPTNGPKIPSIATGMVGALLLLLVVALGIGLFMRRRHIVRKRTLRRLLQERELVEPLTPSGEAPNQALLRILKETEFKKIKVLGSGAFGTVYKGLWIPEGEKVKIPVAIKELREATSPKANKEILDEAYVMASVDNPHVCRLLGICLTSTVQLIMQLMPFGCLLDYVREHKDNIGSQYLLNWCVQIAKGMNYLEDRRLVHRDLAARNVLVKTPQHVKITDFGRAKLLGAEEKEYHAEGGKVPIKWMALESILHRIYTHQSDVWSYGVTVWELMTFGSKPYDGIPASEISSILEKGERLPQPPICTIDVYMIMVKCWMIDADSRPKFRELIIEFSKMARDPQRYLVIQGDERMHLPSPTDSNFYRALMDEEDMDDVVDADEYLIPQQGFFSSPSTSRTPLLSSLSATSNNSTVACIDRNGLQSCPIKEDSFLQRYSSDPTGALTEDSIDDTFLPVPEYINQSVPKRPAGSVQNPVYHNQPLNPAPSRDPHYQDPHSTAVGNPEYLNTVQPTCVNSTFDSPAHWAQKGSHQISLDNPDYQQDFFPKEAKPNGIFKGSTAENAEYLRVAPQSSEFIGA

NCI-H1975 [5] = experiment: Antiproliferative activity against human NCI-H1975 cells harboring EGFR L858R/T790M double mutant assessed as inhibition of cell proliferation incubated for 72 hrs by sulforhodamine B colorimetric assay; format: functional, cell-based; conditions: NCI-H1975, 72 h
A-431 = experiment: Antiproliferative activity against human A-431 cells harboring wild type EGFR assessed as inhibition of cell proliferation incubated for 72 hrs by sulforhodamine B colorimetric assay; format: functional, cell-based; conditions: A-431, 72 h
[6] = molecular target: Epidermal growth factor receptor (Homo sapiens, UniProt P00533, L858R/T790M); experiment: Inhibition of EGFR L858R/T790M mutant (unknown origin) expressed in baculovirus expression system by ELISA
[7] = molecular target: T1, Epidermal growth factor receptor; experiment: Inhibition of wild type EGFR (unknown origin) expressed in baculovirus expression system by ELISA
[8] = Toxicity in BALB/c nude mouse xenografted with human NCI-H1975 cells harboring EGFR L858R/T790M mutant assessed as morphological changes in kidney at 15 to 30 mg/kg, po for 18 days by hematoxylin and eosin staining based microscopic analysis; format: organism-based; conditions: in vivo, 432 h, dose 15-30 mg/kg, time 18 day
Procedure, shortened: (§2)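 H1975 subcutaneous xenografts were grown in female BALB/cA nu/nu mice (n = 6 per group), dosed at 15 or 30 mg/kg/day for 18 days or with vehicle. At the end the mice were sacrificed. Heart, kidney and liver were harvested, processed and stained with hematoxylin and eosin for routine histological examination.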

[9] = Toxicity in BALB/c nude mouse xenografted with human NCI-H1975 cells harboring EGFR L858R/T790M mutant assessed as morphological changes in liver at 15 to 30 mg/kg, po for 18 days by hematoxylin and eosin staining based microscopic analysis; format: organism-based; conditions: in vivo, 432 h, dose 15-30 mg/kg, time 18 day; procedure, shortened: as §2
[10] = test system: Epidermal growth factor receptor (Homo sapiens), P00533 [L858R,T790M]; experiment: In vivo inhibition of EGFR in BALB/c nude mouse xenografted with human NCI-H1975 cells harboring EGFR L858R/T790M mutant assessed as decrease in phosphorylated-EGFR level at 15 to 30 mg/kg, po for 18 days by western blot analysis; format: functional, organism-based; conditions: dose 15-30 mg/kg, time 18.0 day
NCI-H1975 [11] = experiment: Antitumor activity against human NCI-H1975 cells harboring EGFR L858R/T790M mutant xenografted in BALB/c nude mouse assessed as tumor cell proliferation at 15 to 30 mg/kg, po for 18 days by Ki-67 staining based immunohistochemical analysis; format: functional, organism-based; conditions: dose 15-30 mg/kg, time 18.0 day
Procedure, shortened: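 H1975 xenograft tumors from nude mice (n = 6/group, daily dosing 18 days) were harvested, fixed in 10% formalin, paraffin-embedded and cut into 5 µm sections. Sections deparaffinized and incubated with primary anti-Ki-67 antibody at room temperature; immunoreactivity visualized with DAB.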

[12] = Toxicity in BALB/c nude mouse xenografted with human NCI-H1975 cells harboring EGFR L858R/T790M mutant assessed as morphological changes in heart at 15 to 30 mg/kg, po for 18 days by hematoxylin and eosin staining based microscopic analysis; format: organism-based; conditions: in vivo, 432 h, dose 15-30 mg/kg, time 18 day; procedure, shortened: as §2
[13] = Toxicity in BALB/c nude mouse xenografted with human NCI-H1975 cells harboring EGFR L858R/T790M mutant assessed as body weight loss at 15 to 30 mg/kg, po for 18 days; format: organism-based; conditions: in vivo, 432 h, dose 15-30 mg/kg, time 18 day
Procedure, shortened: (§3)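 Female BALB/cA nu/nu mice were given 1 × 10^6 H1975 cells in 0.1 mL PBS subcutaneously in the right flank. At an average tumour volume of 100 mm3 (about 18 days post-implantation) they were randomised, n = 6 per group. Groups received 15 or 30 mg/kg/day for 18 consecutive days or vehicle. Mice were kept at constant room temperature, 12/12-h light/dark, with standard diet and water ad lib.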

[14] = Toxicity in BALB/c nude mouse xenografted with human NCI-H1975 cells harboring EGFR L858R/T790M mutant assessed as mortality at 15 to 30 mg/kg, po for 18 days; format: organism-based; conditions: in vivo, 432 h, dose 15-30 mg/kg, time 18 day; procedure, shortened: as §3
NCI-H1975 [15] = experiment: Antitumor activity against human NCI-H1975 cells harboring EGFR L858R/T790M mutant xenografted in BALB/c nude mouse assessed as tumor growth inhibition at 30 mg/kg, po for 18 days; format: functional; conditions: NCI-H1975, 432 h, time 18 day, read-out: TGI
Procedure, shortened: (§4)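 H1975 cells (1 × 10^6 in 0.1 mL PBS) injected subcutaneously into the right flank of female nude mice. At mean tumor volume of about 100 mm3 (roughly 18 days), mice randomized, n = 6 per group, and dosed once daily for 18 days against a vehicle group. Tumor volume (0.5 × L × W²) measured every 2–3 days; tumors weighed at sacrifice. Data given as mean ± SEM.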

NCI-H1975 [16] = experiment: Antitumor activity against human NCI-H1975 cells harboring EGFR L858R/T790M mutant xenografted in BALB/c nude mouse assessed as tumor growth inhibition at 15 mg/kg, po for 18 days; format: functional; conditions: NCI-H1975, 432 h, time 18 day, read-out: TGI; procedure, shortened: as §4
[17] = Oral bioavailability in Sprague-Dawley rat at 10 mg/kg and measured after 24 hrs by LC-MS/MS analysis; format: ADME, organism-based; conditions: in vivo
Procedure, shortened: (§5)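 Male Sprague–Dawley rats (190–220 g) dosed by oral gavage at 10 mg/kg in 5% DMSO / 95% HP-β-CD aqueous solution (20%); iv reference arm at 1 mg/kg. Blood sampled at 0.25, 0.5, 1, 2, 4, 6, 8 and 24 h, centrifuged (8000 × g, 6 min), and plasma quantified by LC–MS/MS.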

[18] = AUC (0 to infinity) in Sprague-Dawley rat at 10 mg/kg, po and measured after 24 hrs by LC-MS/MS analysis; format: ADME, organism-based; set-up: dose 10 mg/kg, time 24 hrs, route po; conditions: in vivo; procedure, shortened: as §5
[19] = Cmax in Sprague-Dawley rat at 10 mg/kg, po and measured after 24 hrs by LC-MS/MS analysis; format: ADME, organism-based; set-up: dose 10 mg/kg, time 24 hrs, route po; conditions: in vivo; procedure, shortened: as §5
[20] = Half life in Sprague-Dawley rat at 10 mg/kg, po and measured after 24 hrs by LC-MS/MS analysis; format: ADME, organism-based; conditions: in vivo; procedure, shortened: as §5
[21] = Volume of distribution at steady state in Sprague-Dawley rat at 1 mg/kg, iv and measured after 24 hrs by LC-MS/MS analysis; format: ADME, organism-based; conditions: in vivo, read-out: Vdss
[22] = Clearance in Sprague-Dawley rat at 1 mg/kg, iv and measured after 24 hrs by LC-MS/MS analysis; format: ADME, organism-based; conditions: in vivo
[23] = AUC (0 to infinity) in Sprague-Dawley rat at 1 mg/kg, iv and measured after 24 hrs by LC-MS/MS analysis; format: ADME, organism-based; set-up: time 24 hrs, dose 1 mg/kg, route iv; conditions: in vivo
[24] = Half life in Sprague-Dawley rat at 1 mg/kg, iv and measured after 24 hrs by LC-MS/MS analysis; format: ADME, organism-based; conditions: in vivo
[25] = Cmax in Sprague-Dawley rat at 1 mg/kg, iv and measured after 24 hrs by LC-MS/MS analysis; format: ADME, organism-based; set-up: dose 1 mg/kg, time 24 hrs, route iv; conditions: in vivo
[26] = molecular target: Tyrosine-protein kinase BTK (Homo sapiens) (UniProt Q06187); experiment: Inhibition of BTK (unknown origin) at 1000 nM by DiscoverX KINOMEscan assay
[27] = molecular target: Focal adhesion kinase 1 (Homo sapiens) (UniProt Q05397); experiment: Inhibition of FAK (unknown origin) at 1000 nM by DiscoverX KINOMEscan assay
Chain of Focal adhesion kinase 1 (Homo sapiens) (Q05397 2-1052 limits assumed): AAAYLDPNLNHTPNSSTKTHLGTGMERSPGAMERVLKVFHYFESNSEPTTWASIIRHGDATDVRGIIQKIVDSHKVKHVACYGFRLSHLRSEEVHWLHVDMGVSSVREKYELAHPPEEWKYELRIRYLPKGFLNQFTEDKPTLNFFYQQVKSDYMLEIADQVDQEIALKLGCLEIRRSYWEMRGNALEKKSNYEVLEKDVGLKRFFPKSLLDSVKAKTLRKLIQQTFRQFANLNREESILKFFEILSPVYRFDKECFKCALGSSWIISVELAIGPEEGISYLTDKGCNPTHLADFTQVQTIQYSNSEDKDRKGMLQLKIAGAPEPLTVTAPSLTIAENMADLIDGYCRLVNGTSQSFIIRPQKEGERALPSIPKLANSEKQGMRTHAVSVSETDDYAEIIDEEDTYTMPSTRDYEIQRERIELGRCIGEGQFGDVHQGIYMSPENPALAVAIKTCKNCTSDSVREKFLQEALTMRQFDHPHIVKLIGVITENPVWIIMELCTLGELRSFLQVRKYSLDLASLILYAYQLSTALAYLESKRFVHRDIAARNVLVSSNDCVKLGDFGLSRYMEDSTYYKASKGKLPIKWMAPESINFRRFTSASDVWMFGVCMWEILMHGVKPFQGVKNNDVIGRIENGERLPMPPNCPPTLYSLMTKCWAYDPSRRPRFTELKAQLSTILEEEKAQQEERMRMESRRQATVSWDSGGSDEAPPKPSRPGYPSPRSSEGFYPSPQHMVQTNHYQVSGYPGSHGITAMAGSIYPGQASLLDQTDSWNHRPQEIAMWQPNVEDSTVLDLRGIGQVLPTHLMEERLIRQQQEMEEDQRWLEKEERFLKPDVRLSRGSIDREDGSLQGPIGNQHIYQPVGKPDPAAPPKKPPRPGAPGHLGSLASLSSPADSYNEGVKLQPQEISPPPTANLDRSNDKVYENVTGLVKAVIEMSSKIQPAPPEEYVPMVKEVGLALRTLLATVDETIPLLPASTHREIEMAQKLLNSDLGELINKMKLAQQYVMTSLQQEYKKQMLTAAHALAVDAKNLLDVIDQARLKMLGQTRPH

[28] = molecular target: Insulin receptor (Homo sapiens) (UniProt P06213); experiment: Inhibition of INSR (unknown origin) at 1000 nM by DiscoverX KINOMEscan assay
Chain of Insulin receptor (Homo sapiens) (P06213 28-758 limits assumed): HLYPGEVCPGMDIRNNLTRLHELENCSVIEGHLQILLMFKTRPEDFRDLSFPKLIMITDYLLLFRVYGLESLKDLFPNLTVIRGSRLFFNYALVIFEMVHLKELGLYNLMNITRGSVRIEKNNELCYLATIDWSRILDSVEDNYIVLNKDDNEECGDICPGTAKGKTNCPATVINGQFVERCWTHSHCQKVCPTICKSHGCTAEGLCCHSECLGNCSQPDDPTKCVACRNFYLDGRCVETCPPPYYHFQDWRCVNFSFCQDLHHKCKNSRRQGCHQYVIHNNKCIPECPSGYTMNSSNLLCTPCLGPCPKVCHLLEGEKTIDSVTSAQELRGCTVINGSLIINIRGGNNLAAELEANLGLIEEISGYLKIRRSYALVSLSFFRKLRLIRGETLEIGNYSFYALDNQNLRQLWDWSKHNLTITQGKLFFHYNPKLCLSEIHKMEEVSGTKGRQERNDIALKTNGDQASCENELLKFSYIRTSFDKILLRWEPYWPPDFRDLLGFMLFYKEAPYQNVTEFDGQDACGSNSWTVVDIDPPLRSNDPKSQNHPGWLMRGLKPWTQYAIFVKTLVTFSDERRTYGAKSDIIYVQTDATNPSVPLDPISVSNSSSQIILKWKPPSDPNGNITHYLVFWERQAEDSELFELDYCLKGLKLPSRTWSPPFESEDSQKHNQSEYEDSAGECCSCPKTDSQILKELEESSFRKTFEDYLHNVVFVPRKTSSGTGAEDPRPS
Chain of Insulin receptor (Homo sapiens) (P06213 763-1382 limits assumed): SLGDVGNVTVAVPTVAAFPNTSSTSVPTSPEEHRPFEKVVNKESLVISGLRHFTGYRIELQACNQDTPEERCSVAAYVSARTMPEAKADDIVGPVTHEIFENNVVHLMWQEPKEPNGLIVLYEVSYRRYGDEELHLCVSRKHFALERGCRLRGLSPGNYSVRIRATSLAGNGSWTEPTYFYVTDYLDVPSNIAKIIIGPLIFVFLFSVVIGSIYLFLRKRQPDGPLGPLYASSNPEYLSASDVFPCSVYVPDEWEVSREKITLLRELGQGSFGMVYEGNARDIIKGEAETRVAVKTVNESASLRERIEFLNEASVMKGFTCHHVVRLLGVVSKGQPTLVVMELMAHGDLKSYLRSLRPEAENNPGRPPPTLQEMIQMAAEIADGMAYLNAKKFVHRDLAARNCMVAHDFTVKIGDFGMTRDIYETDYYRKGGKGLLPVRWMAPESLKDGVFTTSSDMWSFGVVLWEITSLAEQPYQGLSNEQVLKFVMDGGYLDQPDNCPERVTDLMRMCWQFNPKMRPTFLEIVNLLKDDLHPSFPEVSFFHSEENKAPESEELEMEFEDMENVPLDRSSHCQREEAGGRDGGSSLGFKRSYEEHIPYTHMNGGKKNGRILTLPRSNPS

[29] = molecular target: Tyrosine-protein kinase JAK2 (Homo sapiens) (UniProt O60674); experiment: Inhibition of JAK2 (unknown origin) at 1000 nM by DiscoverX KINOMEscan assay
[30] = test system: Epidermal growth factor receptor (Homo sapiens), P00533 [L858R,T790M]; conditions: NCI-H1975, dose 10.0 nM, time 2.0 hrs

C=CC(=O)Nc1cc(Nc2ncc(Br)c(Nc3ccc4c(c3)CCC4)n2)c(OC)cc1N1CCN(C)CC1
inhibition [1]: inactive
inhibition (NCI-H1975 [2]): Dose-Dependent Effect
inhibition (NCI-H1975 [3]): Dose-Dependent Effect
inhibition [4]: Dose-Dependent Effect
IC50 (NCI-H1975 [5]): 276 nM
IC50 (A-431): 2600 nM
IC50 [6]: 3.2 nM
IC50 [7]: 203 nM
Activity [8]: Non-Toxic
Activity [9]: Non-Toxic
inhibition [10]: Active
Activity (NCI-H1975 [11]): Active
Activity [12]: Non-Toxic
Activity [13]: Non-Toxic
Activity [14]: Non-Toxic
inhibition in vivo at 30 mg/kg (NCI-H1975 [15]): 77%
inhibition in vivo at 15 mg/kg (NCI-H1975 [16]): 61%
F [17]: 35.58%
AUC [18]: 35.58 ng·h/mL
Cmax [19]: 452 ng/mL
half-life [20]: 3.54 h
Vd [21]: 4.83 L/kg
clearance [22]: 15.9 mL/min/kg
AUC [23]: 1052 ng·h/mL
half-life [24]: 5.17 h
Cmax [25]: 407 ng/mL
inhibition [26]: Active
inhibition [27]: Active
inhibition [28]: Active
inhibition [29]: Active
inhibition [30]: Active
